Test results as given in ChEMBL document CHEMBL4190288, “Bioactive Azaphilone Derivatives from the Fungus Talaromyces aculeatus” (J Nat Prod, 2017).
Values after ≈ are worked out from the molar mass of the structure shown. Active and inactive are the calls of the source. The rule behind the calls is not given here.

Experiments:
Vibrio anguillarum = assay: Antibacterial activity against Vibrio anguillarum after 18 hrs by broth dilution method; type: functional
Outline: (§1)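 Conventional broth dilution MIC assay run on a panel of Gram-positive strains (Micrococcus lysodeikticus, Bacillus cereus, Bacillus megaterium) and Gram-negative strains (Proteus vulgaris, Vibrio anguillarum, Vibrio parahaemolyticus). Ciprofloxacin served as the positive control.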

K562 = assay: Cytotoxicity against human K562 cells by MTT assay; type: functional, cell-based
Outline: (§2)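 Cytotoxicity tested on human HL-60, HeLa, A549 and K562 cell lines by a previously referenced method. Adriamycin was the positive control.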

A549 = assay: Cytotoxicity against human A549 cells by SRB assay; type: functional, cell-based; outline: as §2
HL-60 = assay: Cytotoxicity against human HL60 cells by MTT assay; type: functional, cell-based; outline: as §2
HeLa = assay: Cytotoxicity against human HeLa cells by SRB assay; type: functional, cell-based; outline: as §2
Alpha glucosidase = Alpha glucosidase (Homo sapiens, UniProt O43451+P10253+P14410+Q2M2H8); assay: Inhibition of alpha-glucosidase (unknown origin) using p-nitrophenyl glycoside as substrate treated 20 mins post substrate addition measured for 1 min by spectrophotometric analysis; type: protein assay
Outline: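 In vitro α-glucosidase inhibition measured by a previously referenced procedure.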

Priestia megaterium = assay: Antibacterial activity against Bacillus megaterium after 18 hrs by broth dilution method
Vibrio parahaemolyticus = assay: Antibacterial activity against Vibrio parahaemolyticus after 18 hrs by broth dilution method; type: functional; outline: as §1
Bacillus cereus = assay: Antibacterial activity against Bacillus cereus after 18 hrs by broth dilution method
Micrococcus luteus = assay: Antibacterial activity against Micrococcus lysodeikticus after 18 hrs by broth dilution method
Proteus vulgaris = assay: Antibacterial activity against Proteus vulgaris after 18 hrs by broth dilution method

| Compound | MIC (Vibrio anguillarum) | Activity (K562) | Activity (A549) | Activity (HL-60) | Activity (HeLa) | IC50 (Alpha glucosidase) | MIC (Priestia megaterium) | MIC (Vibrio parahaemolyticus) | MIC (Bacillus cereus) | MIC (Micrococcus luteus) | MIC (Proteus vulgaris) |
| --- | --- | --- | --- | --- | --- | --- | --- | --- | --- | --- | --- |
| Cc1cc(O)cc(O)c1C(=O)O[C@H]1[C@@H]2COC(/C=C/CO)=CC2=CC(=O)[C@@]1(C)O [PINOPHILIN B] | > 8.28 µg/mL | inactive | inactive | inactive | inactive | > 200 µM | – | – | – | – | – |
| Cc1cc(O)cc(O)c1C(=O)O[C@H]1[C@@H]2COC(/C=C/C(=O)O)=CC2=CC(=O)[C@@]1(C)O | > 8.28 µg/mL | inactive | inactive | inactive | inactive | > 200 µM | – | – | – | – | – |
| C/C=C/C1=CC2=CC(=O)[C@@](C)(O)[C@@H](OC(=O)c3c(C)cc(O)cc3O)[C@@H]2CO1 | > 8.28 µg/mL | inactive | inactive | inactive | inactive | > 200 µM | – | – | – | – | – |
| COC(=O)C1=CC2=CC(=O)[C@@](C)(O)[C@@H](OC(=O)c3c(C)cc(O)cc3O)[C@@H]2CO1 | > 8.28 µg/mL | inactive | inactive | inactive | inactive | > 200 µM | – | – | – | – | – |
| COC(=O)CCC1=CC2=CC(=O)[C@@](C)(O)[C@@H](OC(=O)c3c(C)cc(O)cc3O)[C@@H]2CO1 | > 8.28 µg/mL | inactive | inactive | inactive | inactive | > 200 µM | – | – | – | – | – |
| Cc1cc(O)cc(O)c1C(=O)O[C@H]1[C@@H]2COC(/C=C/[C@H](C)O)=CC2=CC(=O)[C@@]1(C)O | > 8.28 µg/mL | inactive | inactive | inactive | inactive | 78.6 µM | – | – | – | – | – |
| Cc1cc(O)cc(O)c1C(=O)O[C@]1(C)C(=O)C=C2C=C(/C=C/CO)OC=C2C1=O | – | inactive | inactive | inactive | inactive | > 200 µM | – | – | – | – | – |
| COC(OC)C1=CC2=CC(=O)[C@@](C)(O)[C@@H](OC(=O)c3c(C)cc(O)cc3O)[C@@H]2CO1 | > 8.28 µg/mL | inactive | inactive | inactive | inactive | > 200 µM | – | – | – | – | – |
| C/C=C/C1=CC2=CC(=O)[C@@](C)(OC(=O)c3c(C)cc(O)cc3O)C(=O)C2=CO1 | 0.26 µg/mL (≈ 0.68 µM) | inactive | inactive | inactive | inactive | > 200 µM | – | – | – | – | – |
| Cc1cc(O)cc(O)c1C(=O)O[C@H]1[C@@H]2COC(/C=C/C=O)=CC2=CC(=O)[C@@]1(C)O | 0.26 µg/mL (≈ 0.649 µM) | inactive | inactive | inactive | inactive | 22.9 µM | – | – | – | – | – |
| O=C(O)c1cn(C2CC2)c2cc(N3CCNCC3)c(F)cc2c1=O [CIPROFLOXACIN] | 0.199 to 0.52 µg/mL (≈ 0.601 to 1.57 µM) | – | – | – | – | – | 1.66 µg/mL (≈ 4.99 µM) | 0.43 µg/mL (≈ 1.3 µM) | 0.43 µg/mL (≈ 1.3 µM) | 0.099 µg/mL (≈ 0.299 µM) | 0.199 µg/mL (≈ 0.601 µM) |
| Cc1cc(O)cc(O)c1C(=O)O[C@H]1C2=COC(/C=C/CO)=CC2=CC(=O)[C@@]1(C)O | > 8.28 µg/mL | inactive | inactive | inactive | inactive | > 200 µM | – | – | – | – | – |
